In ChEMBL document CHEMBL1144077, “Cytotoxic lignans of Justicia ciliata” (J Nat Prod, 1999):
≈ marks a conversion by molar mass, not a printed value. Calls of active or inactive are those of the source. No cut-off for these calls is given here. Starred links: 1 amine or outer side, 2 acyl side, 3 side chain; linkers in the order of their positions; H or OH if unused. Positions of bridges follow the written chain, without caps; N, C: chain ends. Non-standard residues stand in square brackets, D forms with d. Residues, ends and D or L forms follow the SMILES beside them. Chains are numbered I, II in the order given. Actinocin(1to9) = Cc1c2oc3c(C)ccc(C(=O)[*:2])c3nc-2c(C(=O)[*:1])c(N)c1=O; NMeV = CN[C@H](C(=O)O)C(C)C; Sar = CNCC(=O)O

How the values were obtained:
HT-3 = test: Cytotoxicity against human HT-3 cells after 6 days by MTT assay; format: functional; settings: for EC50: Homo sapiens, HT-3, 144 h, read-out: ED50 (the source's name)
In short: (§1)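 Human lines kept in DMEM with 10% FBS, 2 mM glutamine, penicillin/streptomycin. 1-3 × 10^3 cells/100 µL seeded, 6 h attachment, then medium replaced with fresh medium (plus 10 mM HEPES pH 7.3) holding a range of drug concentrations. Exposure 6 days, 37 °C, CO2. MTT (1 mg/mL stock, 10 µL) for 4 h, DMSO solubilization, absorbance 550 nm. ED50 in µg/mL.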

T-24 = test: Cytotoxicity against human T24 cells after 6 days by MTT assay; format: functional; settings: for EC50: T-24, 144 h, read-out: ED50 (the source's name); in short: as §1
PLC-PRF-5 = test: (§2) Cytotoxicity against human PLC/PRF/5 cells after 6 days by MTT assay; format: functional; in short: as §1
SiHa = test: Cytotoxicity against human SiHa cells after 6 days by MTT assay; format: functional; settings: for EC50: Homo sapiens, SiHa, 144 h, read-out: ED50 (the source's name); in short: as §1
Ca-Ski = test: Cytotoxicity against human CaSki cells after 6 days by MTT assay; format: functional; settings: for EC50: 144 h, read-out: ED50 (the source's name); in short: as §1
[1] = Cytotoxicity against mouse NIH/3T3-212 cells after 6 days by MTT assay; format: cell-based; settings: for Activity: 144 h; for CC50 at 144 h: NIH/3T3-212 cells, read-out: ED50
In short: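 212 cells (NIH/3T3 carrying inducible Ha-ras) kept in alpha-MEM with 10% calf serum and antibiotics. 1-3 × 10^3 cells/100 µL seeded, 6 h attachment, then fresh HEPES-supplemented (10 mM, pH 7.3) medium with graded drug concentrations for 6 days at 37 °C. MTT 4 h, DMSO dissolution, read at 550 nm. ED50 in µg/mL.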

[2] = as §2; format: functional; settings: PLC-PRF-5, 144 h, read-out: ED50 (the source's name); in short: as §1

COC(=O)C(Cc1ccc2c(c1)OCO2)C(Cc1ccc2c(c1)OCO2)C(=O)OC (stereo not drawn)
Activity (HT-3): inactive | Activity (T-24): inactive | Activity (PLC-PRF-5): inactive | Activity (SiHa): inactive | Activity (Ca-Ski): inactive | Activity [1]: Not Active

COc1ccc(-c2c3c(c(O)c4cc5c(cc24)OCO5)COC3=O)cc1OC
Activity (HT-3): inactive | Activity (T-24): inactive | Activity (PLC-PRF-5): inactive | Activity (SiHa): inactive | Activity (Ca-Ski): inactive | Activity [1]: Not Active

COc1ccc(-c2c3c(c(OC)c4cc5c(cc24)OCO5)COC3=O)cc1OC [CHINENSINAPHTHOL METHYL ETHER]
Activity (HT-3): inactive | Activity (T-24): inactive | Activity (PLC-PRF-5): inactive | Activity (SiHa): inactive | Activity (Ca-Ski): inactive | Activity [1]: Not Active

COc1cc(-c2c3c(c(OC)c4cc(OC)c(OC)cc24)COC3=O)ccc1O [CILINAPHTHALIDE A]
EC50 (HT-3): 0.3 µg/mL (≈ 0.757 µM) | EC50 (T-24): 1.3 µg/mL (≈ 3.28 µM) | EC50 [2]: 12 µg/mL (≈ 30.3 µM) | EC50 (SiHa): 6.4 µg/mL (≈ 16.1 µM) | EC50 (Ca-Ski): 3 µg/mL (≈ 7.57 µM) | CC50 at 144 h [1]: > 8 µg/mL

COc1ccc(-c2c3c(c(OC)c4cc(OC)c(OC)cc24)COC3=O)cc1OC [CILINAPHTHALIDE B]
Activity (HT-3): inactive | Activity (T-24): inactive | Activity (PLC-PRF-5): inactive | Activity (SiHa): inactive | Activity (Ca-Ski): inactive | Activity [1]: Not Active

Cc1c2oc3c(C)ccc(C(=O)N[C@@H]4C(=O)N[C@H](C(C)C)C(=O)N5CCC[C@H]5C(=O)N(C)CC(=O)N(C)[C@@H](C(C)C)C(=O)O[C@@H]4C)c3nc-2c(C(=O)N[C@@H]2C(=O)N[C@H](C(C)C)C(=O)N3CCC[C@H]3C(=O)N(C)CC(=O)N(C)[C@@H](C(C)C)C(=O)O[C@@H]2C)c(N)c1=O [DACTINOMYCIN] (I: T[dV]P[Sar][NMeV] / II: T[dV]P[Sar][NMeV]; ester I:1-I:C, II:1-II:C; linker I:N-II:N via Actinocin(1to9))
ED50 (HT-3): 5.6 ×10⁻⁴ ug/ml | EC50 (T-24): 0.0015 µg/mL (≈ 0.00119 µM) | EC50 [2]: 0.0014 µg/mL (≈ 0.00112 µM) | ED50 (SiHa): 8.1 ×10⁻⁴ ug/ml | EC50 (Ca-Ski): 0.0019 µg/mL (≈ 0.00151 µM)

COc1cc2c(OC)c3c(c(-c4ccc5c(c4)OCO5)c2cc1OC)C(=O)OC3 [JUSTICIDIN A]
EC50 (HT-3): 0.0018 µg/mL (≈ 0.00456 µM) | EC50 (T-24): 0.002 µg/mL (≈ 0.00507 µM) | EC50 [2]: 0.0022 µg/mL (≈ 0.00558 µM) | EC50 (SiHa): 0.0074 µg/mL (≈ 0.0188 µM) | EC50 (Ca-Ski): 0.003 µg/mL (≈ 0.00761 µM) | CC50 at 144 h [1]: 0.0227 µg/mL (≈ 0.0576 µM)

COc1cc2c(OC)c3c(c(-c4ccc5c(c4)OCO5)c2cc1OC)COC3=O [NEOJUSTICIN B]
Activity (HT-3): inactive | Activity (T-24): inactive | Activity (PLC-PRF-5): inactive | Activity (SiHa): inactive | Activity (Ca-Ski): inactive | Activity [1]: Not Active

COc1c2c(c(-c3ccc4c(c3)OCO4)c3cc4c(cc13)OCO4)C(=O)OC2 [TAIWANIN E METHYL ETHER]
EC50 (HT-3): 2.6 µg/mL (≈ 6.87 µM) | EC50 (T-24): 5 µg/mL (≈ 13.2 µM) | EC50 [2]: 6.8 µg/mL (≈ 18 µM) | EC50 (SiHa): 6.1 µg/mL (≈ 16.1 µM) | EC50 (Ca-Ski): > 8 µg/mL | CC50 at 144 h [1]: > 8 µg/mL
